According to publication PMC10876062 (Science (New York, N.Y.), 2023):

Assays:
[1] = tested on: representative Gram-positive and -negative bacteria; assay: Antimicrobial activity against bacteria; format: cell-based; settings: CFUs and O.D. normalized to 0 μM PYY
Summary of the method: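 Gram-positive and Gram-negative bacteria were exposed to a range of test peptide concentrations, with or without mucus, and compared with a magainin-2 reference peptide. Surviving CFUs were normalised to 0 μM peptide, and O.D. growth to wells with 0 μM peptide. Each assay was run in duplicate, three times, and analysed by ANOVA.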

C. albicans hyphae [2] = assay: C. albicans hyphal respiration; format: cell-based, Candida albicans; settings: XTT assay; increasing concentrations, with or without 2.5% w/v mucin
Summary of the method: (§1)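 C. albicans hyphae were grown in RPMI. They were exposed to the test peptide with or without 2.5% w/v porcine […], alongside scrambled-peptide and magainin-2 controls. Read-outs were respiration by XTT tetrazolium assay, dry weight, biofilm adherence and CFUs. Each assay was run in duplicate, three times.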

C. albicans hyphae [3] = assay: Propidium iodide membrane permeabilization of C. albicans hyphae; format: cell-based, Candida albicans
Summary of the method: (§2)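 C. albicans yeast and hyphae were exposed to FITC-tagged test peptide and stained with propidium iodide to read membrane permeabilization. Exposure was in standard antimicrobial peptide assay buffer, in the preferred growth medium (YPD for yeast, RPMI for hyphae), or in buffer plus 2.5% w/v porcine mucus. For hyphae, the assay was repeated with sodium sulfate added as an anionic charge quencher.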

C. albicans hyphae [4] = assay: C. albicans hyphal growth; format: cell-based, Candida albicans
Summary of the method: as §1

[5] = Mucus vs. aqueous partitioning in vitro across 10 kDa MWCO filter; format: physicochemical; settings: 10 kDa MWCO filter separating mucus and aqueous wells
Summary of the method: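 Test peptide was added to either the mucus well or the aqueous well of a pair separated by a 10 kDa MWCO filter. Experiments were run in triplicate and repeated three times, with a t-test for comparison.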

C. albicans yeast [6] = assay: C. albicans yeast survival; format: cell-based, Candida albicans; settings: increasing concentrations, media with or without 2.5% w/v mucin; CFU and O.D.
Summary of the method: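 C. albicans yeast were grown in YPD. They were exposed to the test peptide with or without 2.5% w/v porcine […], alongside scrambled-peptide and magainin-2 controls. Survival was read as CFUs and growth as optical density. Each assay was run in duplicate, three times.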

C. albicans yeast [7] = assay: Propidium iodide membrane permeabilization of C. albicans yeast; format: cell-based, Candida albicans; settings: 30 μM peptide
Summary of the method: as §2

[8] = tested on: C. albicans hyphae on Caco-2 cells; assay: C. albicans hyphae-GFP attachment to Caco-2 cells; format: cell-based, Candida albicans; settings: 20 μM peptide, 6 hours, confluent Caco-2, vs vehicle

Substance: magainin-2 [reference compound]
- Antimicrobial activity against Gram-positive and -negative bacteria [1]: more effective

Substance: PYY1–36: unmodified, full length peptide YY expressed by Paneth cells
- Effect on hyphal respiration (C. albicans hyphae [2]): decrease in hyphal respiration
- Concentration at which permeabilization of hyphae was observed (PI) (C. albicans hyphae [3]; hyphae induced in presence of 2.5% w/v porcine mucin, propidium iodide): 30 µM
- Peptide-induced permeability (PI) in presence of sodium sulfate (C. albicans hyphae [3]; sodium sulfate as anionic quencher of cationic charge): reduced
- Shape of dose-response in biofilm and colony forming units (C. albicans hyphae [4]; 2.5% w/v mucin present): sigmoidal dose-response curve
- Concentration of peak effect (biphasic dose-response) (C. albicans hyphae [4]; aqueous (RPMI) buffer): ~ 30 μM
- Concentration of loss of activity (biphasic dose-response) (C. albicans hyphae [4]; aqueous (RPMI) buffer, attributed to self-aggregation): 100 µM
- Concentration at which biofilm formation was significantly reduced (C. albicans hyphae [4]; aqueous conditions, biofilm adherence): 20 to 50 µM
- Concentration at which hyphal growth was significantly reduced (C. albicans hyphae [4]; aqueous conditions, dry weight): 20 to 50 µM
- Antimicrobial activity against Gram-positive and -negative bacteria [1]: less activity compared with more effective magainin-2
- Partitioning between mucus and aqueous compartments [5]: preferentially partitions into mucus
- Effect on yeast numbers or density (C. albicans yeast [6]): did not affect
- Permeabilization of yeast (PI) (C. albicans yeast [7]): unaffected
- Numbers of hyphae attached to Caco-2 cells [8]: significantly reduced

Substance: PYY3–36: circulating endocrine form, formed by removal of two N-terminal amino acids by DPP-IV [reference compound]
- Effect on hyphal respiration (C. albicans hyphae [2]): less activity
- Permeabilization / disruption of hyphae (PI), in words (C. albicans hyphae [3]; propidium iodide, compared with PYY1–36 (native L-isoform)): Less pronounced permeabilization
- Effect on biofilm (C. albicans hyphae [4]; biofilm adherence): No differences

Substance: PYY1–36 - fluorescein isothiocyanate (FITC) tagged peptide: FITC tagged PYY1–36
- Co-localization of tagged peptide with PI signal (C. albicans hyphae [3]; FITC-tagged peptide, fluorescence microscopy): co-localized with the PI signal within hyphae
